Results from ChEMBL document CHEMBL4043299, “Repurposing a Library of Human Cathepsin L Ligands: Identification of Macrocyclic Lactams as Potent Rhodesain and Trypanosoma brucei Inhibitors” (J Med Chem, 2018).
pIC50, pKi: −log10 of the molar value. Active and inactive are the calls of the source. No cut-off for these calls is given here.

What was measured:
[1] = Selectivity index, ratio of Ki for human CatL to Ki for Trypanosoma brucei rhodesiense rhodesain
Procedure, shortened: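 Ki from IC50 via Cheng–Prusoff in fluorescence-based protease assay; index = Ki(hCatL)/Ki(RD); Ki as average of two measurements, each in duplicate.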

[2] = test system: Trypanosoma brucei rhodesiense; assay: Antitrypanosomal activity against bloodstream form of Trypanosoma brucei rhodesiense STIB 900 assessed as parasite growth inhibition incubated for 24 to 48 hrs followed by 72 hrs recovery by Alamar blue assay; format: functional
L6 = assay: Cytotoxicity against rat L6 cells after 72 hrs by Alamar blue assay; format: cell-based; conditions: Rattus norvegicus, L6, 72 h
Procedure, shortened: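 Rat skeletal myoblast L6 cells, growth inhibition; IC50 as average of at least 2 measurements.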

Procathepsin L = Procathepsin L (Homo sapiens, UniProt P07711); assay: Inhibition of human CatL using Cbz-Phe-Arg-AMC as substrate measured over 30 mins by fluorimetric method
[3] = test system: Trypanosoma brucei rhodesiense; assay: Antitrypanosomal activity against bloodstream form of Trypanosoma brucei rhodesiense STIB 900 assessed as parasite growth inhibition after 72 hrs by Alamar blue assay; format: functional; conditions: Trypanosoma brucei, STIB 900, 72 h
Procedure, shortened: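 T. b. rhodesiense STIB900 bloodstream trypomastigotes; cell-growth inhibition read by Alamar blue; IC50 as average of at least 2 measurements.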

[4] = Selectivity index, ratio of IC50 for rat L6 cells to IC50 for bloodstream form of Trypanosoma brucei rhodesiense STIB 900; format: toxicity; conditions: L6 cells, read-out: Ratio IC50
Procedure, shortened: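 Ratio of L6 cell IC50 to T. b. rhodesiense STIB900 trypomastigote IC50.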

Rhodesain = Rhodesain (Trypanosoma brucei rhodesiense, UniProt Q95PM0); assay: Inhibition of Trypanosoma brucei rhodesiense rhodesain using Cbz-Phe-Arg-AMC as substrate by fluorimetric method
Procedure, shortened: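 Fluorescence-based protease assay. IC50 was converted to Ki by the Cheng-Prusoff equation. Values are the average of two measurements, each run in duplicate.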

[5] = test system: Trypanosoma brucei rhodesiense; assay: Antitrypanosomal activity against bloodstream form of Trypanosoma brucei rhodesiense STIB 900 infected in NMRI mouse assessed as reduction of parasitemia at 25 mg/kg, ip bid administered for 4 consecutive days starting 3 days post infection measured 24 hrs post last dose; format: functional, organism-based
Procedure, shortened: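 Mice infected with T. b. rhodesiense STIB900 (acute model); dosing from day 3 post-infection on four consecutive days, 25 mg kg⁻¹ i.p. twice daily, 0.1 mL/10 g; three infected-untreated controls; parasitaemia monitored by tail-snip blood smears twice weekly for two weeks, then weekly to day 60; relapse day recorded post-infection.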

[6] = Drug uptake in bloodstream form of Trypanosoma brucei rhodesiense STIB 900 infected NMRI mouse blood at 25 mg/kg, ip bid administered for 4 consecutive days starting 3 days post infection measured at 16 hrs post last dose; format: ADME, organism-based; conditions: read-out: Drug uptake
[7] = Drug uptake in bloodstream form of Trypanosoma brucei rhodesiense STIB 900 infected NMRI mouse blood at 25 mg/kg, ip bid administered for 4 consecutive days starting 3 days post infection measured at 4 hrs post last dose; format: ADME, organism-based; conditions: read-out: Drug uptake
[8] = Drug uptake in bloodstream form of Trypanosoma brucei rhodesiense STIB 900 infected NMRI mouse blood at 25 mg/kg, ip bid administered for 4 consecutive days starting 3 days post infection measured at 1 hr post last dose; format: ADME, organism-based; conditions: read-out: Drug uptake
[9] = biological target: Rhodesain (Trypanosoma brucei rhodesiense) (UniProt Q95PM0); assay: Inhibition of Trypanosoma brucei rhodesiense rhodesain at 20 uM using Cbz-Phe-Arg-AMC as substrate by fluorimetric method relative to control
MDR1 = assay: Efflux ratio of permeability across pig LLC-PK1 cells expressing human MDR1 at 1 uM after 3.5 hrs by LC-MS/MS analysis; format: ADME, cell-based, Sus scrofa
Procedure, shortened: (§1)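 Porcine kidney LLC-PK1 cells stably transfected with human ABCB1 (MDR1) or mouse Abcb1a (Mdr1a). Cells were grown with 10% FCS and 100 ng/mL colchicine and seeded on permeable inserts, then assayed on day 4. Compound was added at 1 μM to the apical or basolateral side, and transport was run in both directions in triplicate at 37 °C, 5% CO2. Donor and receiver were sampled at 3.5 h and quantified by LC–MS/MS. Lucifer yellow was used as the monolayer tightness control.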

Mdr1a = assay: Efflux ratio of permeability across pig LLC-PK1 cells expressing mouse Mdr1a at 1 uM after 3.5 hrs by LC-MS/MS analysis; format: ADME, cell-based, Sus scrofa; procedure, shortened: as §1
[10] = test system: Trypanosoma brucei brucei; assay: Antitrypanosomal activity against Trypanosoma brucei brucei TC 221 assessed as parasite growth inhibition after 72 hrs by Alamar blue assay; format: functional; conditions: TC 221, 72 h

Sequence of Procathepsin L (P07711 whole entry): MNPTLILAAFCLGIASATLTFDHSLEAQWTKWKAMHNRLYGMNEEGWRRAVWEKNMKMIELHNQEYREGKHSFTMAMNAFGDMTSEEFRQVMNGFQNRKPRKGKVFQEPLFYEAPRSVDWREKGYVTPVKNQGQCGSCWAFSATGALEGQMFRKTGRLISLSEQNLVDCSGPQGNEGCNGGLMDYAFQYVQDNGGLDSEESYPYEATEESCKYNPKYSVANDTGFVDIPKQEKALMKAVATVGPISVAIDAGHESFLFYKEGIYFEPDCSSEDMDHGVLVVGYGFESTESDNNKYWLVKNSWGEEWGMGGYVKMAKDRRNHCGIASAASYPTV
Sequence of Rhodesain (Q95PM0 whole entry): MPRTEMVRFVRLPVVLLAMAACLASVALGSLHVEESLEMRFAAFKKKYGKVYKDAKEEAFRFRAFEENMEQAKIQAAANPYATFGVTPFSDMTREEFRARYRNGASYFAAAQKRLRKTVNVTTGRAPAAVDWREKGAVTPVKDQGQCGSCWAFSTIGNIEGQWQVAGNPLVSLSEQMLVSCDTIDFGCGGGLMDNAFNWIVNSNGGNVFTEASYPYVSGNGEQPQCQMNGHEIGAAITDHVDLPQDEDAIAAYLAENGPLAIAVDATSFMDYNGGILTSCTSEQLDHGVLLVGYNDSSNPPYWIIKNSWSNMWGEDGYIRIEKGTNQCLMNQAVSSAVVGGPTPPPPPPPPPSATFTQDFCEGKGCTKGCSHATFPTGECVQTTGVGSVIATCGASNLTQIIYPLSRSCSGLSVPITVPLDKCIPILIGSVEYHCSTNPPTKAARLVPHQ
Sequence of Rhodesain (Trypanosoma brucei rhodesiense) (Q95PM0 1-450): as the sequence (Q95PM0 whole entry) above

Q: Which Ratio Ki [1] does the source give for N#CC1(NC(=O)[C@@H]2Cc3ccc(c(Cl)c3)OC/C=C/CCn3nc(cc3C3CC3)C(=O)N2)CC1 here?
A: 0.1

Q: What about the “growth inhibition (GI)” value [2] of the same compound?
A: Active

Q: What about the pIC50 (L6) of the same compound?
A: 4.22

Q: What about the pKi (Procathepsin L) of the same compound?
A: 8.60

Q: What about the pIC50 [3] of the same compound?
A: 8.30

Q: What about the selectivity ratio [4] of the same compound?
A: 12100

Q: And the pKi (Rhodesain)?
A: 7.76

Q: With N#CC1(NC(=O)[C@@H]2Cc3ccc(c(I)c3)OC/C=C/COc3cc(C(F)(F)F)ccc3C(=O)N2)CC1 (mixture of isomers) as the compound, how does the Ratio Ki [1] read?
A: 0.6

Q: And the pIC50 (L6)?
A: 4.52

Q: And the pKi (Procathepsin L)?
A: 8.25

Q: And the pIC50 [3]?
A: 6.52

Q: And the selectivity ratio [4]?
A: 101

Q: What about the pKi (Rhodesain) of the same compound?
A: 8.06

Q: With N#CC1(NC(=O)[C@@H]2Cc3ccc(c(Cl)c3)OC/C=C/COc3c(F)cc(F)cc3C(=O)N2)CC1 as the compound, how does the “growth inhibition (GI)” value [2] read?
A: Active

Q: For CSc1ccc2c(c1)C(=O)N[C@H](C(=O)NC1(C#N)CC1)Cc1ccc(c(Cl)c1)OC/C=C/CO2, which Activity [5] is on record?
A: inactive

Q: And the concentration at 16 h [6]?
A: < 10 ng/mL

Q: What about the concentration at 4 h [7] of the same compound?
A: 66.4 ng/mL

Q: And the concentration at 1 h [8]?
A: 951 ng/mL

Q: With N#CC1(NC(=O)[C@@H]2Cc3ccc(c(-c4cc[nH]n4)c3)OCCCCOc3cc(C(F)(F)F)ccc3C(=O)N2)CC1 as the compound, how does the pIC50 (L6) read?
A: < 4.00

Q: And the pKi (Procathepsin L)?
A: 5.87

Q: And the pIC50 [3]?
A: 6.85

Q: And the inhibition [9]?
A: 45%

Q: Which results are given for N#CC1(NC(=O)[C@@H]2Cc3ccc(c(Cl)c3)OC/C=C/COc3cc(-c4ccc(Cl)nc4)ccc3C(=O)N2)CC1 (mixture of isomers)?
A: Ratio Ki [1]: 2.4; pIC50 (L6): 5.19; pKi (Procathepsin L): 8.14; pIC50 [3]: 6.47; selectivity ratio [4]: 19; pKi (Rhodesain): 8.52

Q: With N#CC1(NC(=O)[C@@H]2Cc3ccc(c(Cl)c3)OCCCCOc3cc4c(cc3C(=O)N2)CCCC4)CC1 as the compound, how does the pKi (Procathepsin L) read?
A: 8.52

Q: What about the efflux ratio at 3.5 h, 1 µM (MDR1) of the same compound?
A: 26

Q: And the efflux ratio at 3.5 h, 1 µM (Mdr1a)?
A: 38

Q: And the pIC50 [10]?
A: 9.00

Q: And the pKi (Rhodesain)?
A: 7.59

Q: Which Ratio Ki [1] does the source give for N#CC1(NC(=O)[C@@H]2Cc3ccc(c(Cl)c3)OC/C=C/COc3cc(C(F)(F)F)ccc3C(=O)N2)CC1 here?
A: 0.1

Q: And the “growth inhibition (GI)” value [2]?
A: Active

Q: What about the pIC50 (L6) of the same compound?
A: 4.43

Q: And the pKi (Procathepsin L)?
A: 8.62

Q: What about the pIC50 [3] of the same compound?
A: 8.70

Q: And the selectivity ratio [4]?
A: 18500

Q: And the pKi (Rhodesain)?
A: 7.69

Q: For N#CC1(NC(=O)[C@@H]2Cc3ccc(c(Cl)c3)OC/C=C/COc3ccc(-c4ccc(F)cc4)cc3C(=O)N2)CC1 (mixture of isomers), which Ratio Ki [1] is on record?
A: 7.8

Q: What about the pIC50 (L6) of the same compound?
A: 4.34

Q: And the pKi (Procathepsin L)?
A: 7.81

Q: What about the pIC50 [3] of the same compound?
A: 6.46

Q: And the selectivity ratio [4]?
A: 131

Q: And the pKi (Rhodesain)?
A: 8.70

Q: Which results are given for N#CC1(NC(=O)[C@@H]2Cc3ccc(c(I)c3)OCCCCOc3cc(C(F)(F)F)ccc3C(=O)N2)CC1?
A: Ratio Ki [1]: 0.1; pIC50 (L6): 4.25; pKi (Procathepsin L): 8.24; pIC50 [3]: 7.52; selectivity ratio [4]: 1890; pKi (Rhodesain): 7.24

Q: With N#CC1(NC(=O)[C@@H]2Cc3ccc(c(Cl)c3)OC/C=C/Cn3c(=O)c(cc4cc(Cl)ccc43)C(=O)N2)CC1 (mixture of isomers) as the compound, how does the Ratio Ki [1] read?
A: 0.9

Q: And the pIC50 (L6)?
A: 4.79

Q: What about the pKi (Procathepsin L) of the same compound?
A: 6.56

Q: What about the pIC50 [3] of the same compound?
A: 8.10

Q: And the selectivity ratio [4]?
A: 2020

Q: And the pKi (Rhodesain)?
A: 6.52

Q: Which Ratio Ki [1] does the source give for N#CC1(NC(=O)[C@@H]2Cc3ccc(c(Cl)c3)OC/C=C/COc3cc4ccccc4cc3C(=O)N2)CC1 (mixture of isomers) here?
A: 1.2

Q: And the pIC50 (L6)?
A: 4.36

Q: What about the pKi (Procathepsin L) of the same compound?
A: 8.92

Q: And the pIC50 [3]?
A: 9.30

Q: What about the selectivity ratio [4] of the same compound?
A: 87600

Q: What about the pKi (Rhodesain) of the same compound?
A: 9.00

Q: What does the source list for N#CC1(NC(=O)[C@@H]2Cc3ccc(c(-c4cc[nH]n4)c3)OCCCCOc3ccccc3C(=O)N2)CC1?
A: Ratio Ki [1]: 1; pIC50 (L6): 4.06; pKi (Procathepsin L): 5.96; pIC50 [3]: 5.91; selectivity ratio [4]: 70; pKi (Rhodesain): 5.96
